In ChEMBL document CHEMBL3351818, “Synthesis and biological evaluation of novel 3,4-diaryl-1,2,5-selenadiazol analogues of combretastatin A-4” (Eur J Med Chem, 2014):
Activity calls are given as the source filed them. The calls are words filed in the database; no cut-off is given here.

Experiments:
[1] = Cell cycle arrest in human HT1080 cells assessed as accumulation at G2/M phase at 50 nM after 24 hrs using propidium iodide staining by FACScan flow cytometry (reference value: 29.27 %); type: functional, cell-based; settings: HT-1080
Summary of the method: (§1)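 HT-1080 cells (8 × 10⁴) exposed 24 h to test agent or 0.05% DMSO vehicle. Harvested by centrifugation, PBS-washed, fixed in ice-cold 70% ethanol, then RNase-treated 30 min at 37 °C. Propidium iodide 50 µg/mL applied 30 min at 4 °C in the dark before FACScan flow cytometry. Repeated at least three times.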

[2] = Cell cycle arrest in human HT1080 cells assessed as accumulation at G2/M phase at 75 nM after 24 hrs using propidium iodide staining by FACScan flow cytometry (reference value: 29.27 %); type: functional, cell-based; settings: HT-1080; summary of the method: as §1
[3] = Antiproliferative activity against human SGC7901 cells after 72 hrs by MTT assay; type: functional, cell-based; settings: SGC-7901, 72 h
Summary of the method: (§2)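 Cells were seeded at 1–3 × 10⁴/well, depending on growth rate, and grown 24 h. Triplicate wells were then exposed to agents for 72 h at 37 °C in 5% CO₂. IC50 is the concentration giving 50% absorbance reduction versus vehicle, averaged from ≥3 independent experiments. SGC-7901 and HT-1080 were cultured in RPMI-1640 with 10% FBS.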

[4] = Cell cycle arrest in human HT1080 cells assessed as accumulation at S phase at 50 nM after 24 hrs using propidium iodide staining by FACScan flow cytometry (reference value: 18.56 %); type: functional, cell-based; settings: HT-1080; summary of the method: as §1
[5] = Cell cycle arrest in human HT1080 cells assessed as accumulation at sub-G1 phase at 25 nM after 24 hrs using propidium iodide staining by FACScan flow cytometry; type: functional, cell-based; settings: HT-1080; summary of the method: as §1
[6] = Cell cycle arrest in human HT1080 cells assessed as accumulation at sub-G1 phase at 150 nM after 24 hrs using propidium iodide staining by FACScan flow cytometry; type: functional, cell-based; settings: HT-1080; summary of the method: as §1
[7] = system: HT-1080; assay: Disruption of microtubule network in human HT1080 cells assessed as loss of the radial distribution of structured microtubules at 2 times IC50 after 12 hrs by immunofluorescence staining method; type: cell-based
Summary of the method: (§3)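 HT-1080 cells seeded at 1 × 10⁴/well, grown 24 h, then given vehicle or agent for 12 h. Fixed in 4% formaldehyde/PBS 30 min at −20 °C, permeabilised with 0.1% Triton X-100 5 min, and blocked with 5% BSA. Anti-α-tubulin (1:100) applied overnight at 4 °C, then FITC anti-mouse secondary (1:1000) 3 h at 37 °C, with DAPI counterstain.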

[8] = Cell cycle arrest in human HT1080 cells assessed as accumulation at sub-G1 phase at 75 nM after 24 hrs using propidium iodide staining by FACScan flow cytometry; type: functional, cell-based; settings: HT-1080; summary of the method: as §1
[9] = molecular target: T1, Tubulin (Homo sapiens) (UniProt P68371+Q9H4B7+P0DPH7+P68366+Q13509+Q71U36+P04350+Q3ZCM7+P07437+P68363+Q9BQE3+Q6PEY2+Q13885+Q9BVA1+Q9BUF5); assay: Inhibition of tubulin (unknown origin) polymerization at 8 uM measured for 90 mins by fluorescence assay; type: protein-complex assay
[10] = Cell cycle arrest in human HT1080 cells assessed as accumulation at S phase at 25 nM after 24 hrs using propidium iodide staining by FACScan flow cytometry (reference value: 18.56 %); type: functional, cell-based; settings: HT-1080; summary of the method: as §1
[11] = Cell cycle arrest in human HT1080 cells assessed as accumulation at G0/G1 phase at 150 nM after 24 hrs using propidium iodide staining by FACScan flow cytometry (Rvb =52.17 %); type: functional, cell-based; settings: HT-1080; summary of the method: as §1
[12] = system: HT-1080; assay: Disruption of microtubule network in human HT1080 cells assessed as cell detachment at 2 times IC50 after 12 hrs by immunofluorescence staining method; type: cell-based; summary of the method: as §3
[13] = Cell cycle arrest in human HT1080 cells assessed as accumulation at sub-G1 phase at 100 nM after 24 hrs using propidium iodide staining by FACScan flow cytometry; type: functional, cell-based; settings: HT-1080; summary of the method: as §1
[14] = system: KB; assay: Antiproliferative activity against human KB cells after 72 hrs by MTT assay; type: functional, cell-based; summary of the method: as §2
[15] = Cell cycle arrest in human HT1080 cells assessed as accumulation at S phase at 150 nM after 24 hrs using propidium iodide staining by FACScan flow cytometry (reference value: 18.56 %); type: functional, cell-based; settings: HT-1080; summary of the method: as §1
[16] = Cell cycle arrest in human HT1080 cells assessed as accumulation at S phase at 100 nM after 24 hrs using propidium iodide staining by FACScan flow cytometry (reference value: 18.56 %); type: functional, cell-based; settings: HT-1080; summary of the method: as §1
[17] = Cell cycle arrest in human HT1080 cells assessed as accumulation at G2/M phase after 24 hrs using propidium iodide staining by FACScan flow cytometry; type: functional, cell-based; settings: HT-1080; summary of the method: as §1
[18] = Cell cycle arrest in human HT1080 cells assessed as accumulation at G0/G1 phase at 75 nM after 24 hrs using propidium iodide staining by FACScan flow cytometry (Rvb =52.17 %); type: functional, cell-based; settings: HT-1080; summary of the method: as §1
[19] = Cell cycle arrest in human HT1080 cells assessed as accumulation at G0/G1 phase at 50 nM after 24 hrs using propidium iodide staining by FACScan flow cytometry (Rvb =52.17 %); type: functional, cell-based; settings: HT-1080; summary of the method: as §1
[20] = system: HT-1080; assay: Disruption of microtubule network in human HT1080 cells assessed as cell rounding at 2 times IC50 after 12 hrs by immunofluorescence staining method; type: cell-based; summary of the method: as §3
[21] = molecular target: T1, Tubulin (Homo sapiens); assay: Inhibition of tubulin (unknown origin) polymerization at 1 uM measured for 90 mins by fluorescence assay; type: protein-complex assay
[22] = molecular target: T1, Tubulin (Homo sapiens); assay: Inhibition of tubulin (unknown origin) polymerization at 2 uM measured for 90 mins by fluorescence assay; type: protein-complex assay
[23] = molecular target: T1, Tubulin (Homo sapiens); assay: Inhibition of tubulin (unknown origin) polymerization at 4 uM measured for 90 mins by fluorescence assay; type: protein-complex assay
[24] = Cell cycle arrest in human HT1080 cells assessed as accumulation at G0/G1 phase at 100 nM after 24 hrs using propidium iodide staining by FACScan flow cytometry (Rvb =52.17 %); type: functional, cell-based; settings: HT-1080; summary of the method: as §1
[25] = Cell cycle arrest in human HT1080 cells assessed as accumulation at G2/M phase at 100 nM after 24 hrs using propidium iodide staining by FACScan flow cytometry (reference value: 29.27 %); type: functional, cell-based; settings: HT-1080; summary of the method: as §1
[26] = Cell cycle arrest in human HT1080 cells assessed as accumulation at G2/M phase at 150 nM after 24 hrs using propidium iodide staining by FACScan flow cytometry (reference value: 29.27 %); type: functional, cell-based; settings: HT-1080; summary of the method: as §1
[27] = Cell cycle arrest in human HT1080 cells assessed as accumulation at G0/G1 phase at 25 nM after 24 hrs using propidium iodide staining by FACScan flow cytometry (Rvb =52.17 %); type: functional, cell-based; settings: HT-1080; summary of the method: as §1
[28] = Cell cycle arrest in human HT1080 cells assessed as accumulation at G2/M phase at 25 nM after 24 hrs using propidium iodide staining by FACScan flow cytometry (reference value: 29.27 %); type: functional, cell-based; settings: HT-1080; summary of the method: as §1
[29] = Cell cycle arrest in human HT1080 cells assessed as accumulation at S phase at 75 nM after 24 hrs using propidium iodide staining by FACScan flow cytometry (reference value: 18.56 %); type: functional, cell-based; settings: HT-1080; summary of the method: as §1
[30] = Cell cycle arrest in human HT1080 cells assessed as accumulation at sub-G1 phase at 50 nM after 24 hrs using propidium iodide staining by FACScan flow cytometry; type: functional, cell-based; settings: HT-1080; summary of the method: as §1
[31] = Antiproliferative activity against human HT1080 cells after 72 hrs by MTT assay; type: functional, cell-based; settings: HT-1080, 72 h; summary of the method: as §2
[32] = molecular target: T1, Tubulin (Homo sapiens); assay: Inhibition of tubulin (unknown origin) polymerization measured for 90 mins by fluorescence assay; type: protein-complex assay

Work on COc1ccc(-c2n[se]nc2-c2cc(OC)c(OC)c(OC)c2)cc1O yielded an Activity [1] of 32.4%, an Activity [2] of 45.2% and an IC50 [3] of 19 nM. It also gave an Activity [4] of 16%, an Activity [5] of 15.7% and an Activity [6] of 10.9%. The Activity [7] was “Active”, the Activity [8] was 4.39% and the inhibition [9] was 97.6%. For the same compound, the Activity [10] was 3.1%, the Activity [11] was 2.61% and the Activity [12] was “Active”. The Activity [13] was 18.1%, the IC50 [14] was 3.9 nM and the Activity [15] was 5.82%. For the same compound, the Activity [16] was 4.07%, the Activity [17] was “Dose-dependent effect” and the Activity [18] was 37.2%. The Activity [19] was 49.1%, the Activity [20] was “Active” and the inhibition [21] was 20.4%. The inhibition [22] was 48.8%, the inhibition [23] was 65% and the Activity [24] was 5.46%. It also gave an Activity [25] of 72.4%, an Activity [26] of 80.7% and an Activity [27] of 3.93%. It also gave an Activity [28] of 71.9%, an Activity [29] of 13.3% and an Activity [30] of 2.47%. For the same compound, the IC50 [31] was 21 nM and the inhibition [32] was “Dose-dependent effect”.

COc1ccc(-c2n[se]nc2-c2cc(OC)c(OC)c(OC)c2)cc1 gave an IC50 [3] of 63 nM, an IC50 [14] of 31 nM and an IC50 [31] of 84 nM.

For COc1ccc(-c2n[se]nc2-c2cc(OC)c(OC)c(OC)c2)cc1OCc1ccccc1, the IC50 [3] was > 30000 nM, the IC50 [14] was > 30000 nM and the IC50 [31] was > 30000 nM.

For COc1cc(-c2n[se]nc2-c2ccc(O)cc2)cc(OC)c1OC, the IC50 [3] was > 30000 nM, the IC50 [14] was 15800 nM and the IC50 [31] was 15000 nM.

In the case of COc1cc(-c2n[se]nc2-c2ccc(O)c(Br)c2)cc(OC)c1OC, the IC50 [3] is reported as > 30000 nM, the IC50 [14] is reported as 4800 nM and the IC50 [31] is reported as 16400 nM.

Compound COc1ccc(-c2n[se]nc2-c2cc(OC)c(OC)c(OC)c2)cc1N has an IC50 [3] of 21 nM, an IC50 [14] of 11 nM and an IC50 [31] of 26 nM.

CCOc1ccc(-c2n[se]nc2-c2cc(OC)c(OC)c(OC)c2)cc1Br showed an IC50 [3] of 12800 nM, an IC50 [14] of 930 nM and an IC50 [31] of 3460 nM.

For CCOc1ccc(-c2n[se]nc2-c2cc(OC)c(OC)c(OC)c2)cc1N, the IC50 [3] was 140 nM, the IC50 [14] was 99 nM and the IC50 [31] was 10100 nM.

Work on COc1cc(-c2n[se]nc2-c2ccc3ccccc3c2)cc(OC)c1OC yielded an IC50 [3] of 2350 nM, an IC50 [14] of 770 nM and an IC50 [31] of 1110 nM.

For COc1ccc(-c2n[se]nc2-c2cc(OC)c(OC)c(OC)c2)cc1Br, the IC50 [3] was > 30000 nM, the IC50 [14] was 3060 nM and the IC50 [31] was 2590 nM.

With COc1ccc(-c2n[se]nc2-c2ccc3c(c2)OCO3)cc1[N+](=O)[O-] the IC50 [3] was > 30000 nM, the IC50 [14] was > 30000 nM and the IC50 [31] was > 30000 nM.
